According to ChEMBL document CHEMBL1148398, “Design, synthesis, and biological evaluation of thio-containing compounds with serum HDL-cholesterol-elevating properties” (2004):

Experiments:
Cricetinae gen. sp. [1] = assay: Percent change in total plasma cholesterol following oral administration of compound in hypercholesterolemic hamsters at 100 mg/kg/day for 14 days; type: functional
Procedure, shortened: (§1)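 Male Syrian Golden hamsters pre-fed chow plus 0.25% cholesterol for 2 weeks and kept on it. Dosed 100 mg/kg/day by oral gavage in 2% Tween 80/saline for 14 days. Serum total cholesterol and glycerol-blanked triglycerides read enzymatically; lipoproteins separated by FPLC with cholesterol measured in each fraction. % change versus vehicle controls; six per group, p < 0.05.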

Cricetinae gen. sp. [2] = assay: Percent change in low-density lipoprotein cholesterol following oral administration of compound in hypercholesterolemic hamsters at 100 mg/kg/day for 14 days; type: functional; procedure, shortened: as §1
Cricetinae gen. sp. [3] = assay: Effect of compound on high-density lipoprotein cholesterol levels in 3rd group of cholesterol-fed male hamsters at 30 mg/kg/day after 14 days of treatment; type: functional, organism-based
Cricetinae gen. sp. [4] = assay: Effect of compound on liver weight in 1st group of cholesterol-fed male hamsters at 3 mg/kg/day after 14 days of treatment; type: functional
Procedure, shortened: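 Male Syrian Golden hamsters, 90–100 g, fed chow plus 0.25% cholesterol for 2 weeks before and throughout dosing. Compound suspended in 2% Tween 80 in saline, given by oral gavage for 14 days; vehicle controls. Fasted 4 h, last dose 2 h before sacrifice, then weighed and blood and liver collected. Liver enzymes read on a clinical analyzer. Six per group, mean ± SEM.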

Rattus norvegicus [5] = assay: Effect of compound on gain in body weight in 7th group of normal chow-fed male rats after a dose of 100 mg/kg/day; type: functional
Procedure, shortened: (§2)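 Male Sprague–Dawley CD rats (60–80 g) on standard chow under a reversed 12 h light/dark cycle. Compound was suspended in 1.3% Tween 80/0.25% CMC and given as a single daily oral gavage dose for 4 days. Rats were fasted overnight and killed 24 h after the last dose. Serum ALT, AST, ALKP and LDH were read on a clinical analyzer. Weight gain was start versus end weight. Mean ± SEM, n = 6.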

Rattus norvegicus [6] = assay: Percent change in low-density lipoprotein cholesterol following oral administration of compound in normal chow-fed rats at 100 mg/kg/day for 4 days; type: functional
Procedure, shortened: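 Chow-fed male Sprague–Dawley CD rats, 60–80 g, gavaged 100 mg/kg/day for 4 days in 1.3% Tween 80/0.25% CMC. Fasted overnight, bled 24 h after the last dose. Total cholesterol and glycerol-blanked triglycerides read enzymatically; lipoproteins by FPLC with cholesterol per fraction. % change versus control; six per group, p < 0.05.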

Rattus norvegicus [7] = assay: Effect of compound on alkaline phosphatase (ALKP) levels in 7th group of normal chow-fed male rats after a dose of 100 mg/kg/day; type: functional, organism-based; procedure, shortened: as §2
Rattus norvegicus [8] = assay: Effect of compound on aspartate aminotransferase (AST) levels in 6th group of normal chow-fed male rats after a dose of 50 mg/kg/day; type: functional, organism-based; procedure, shortened: as §2
Rattus norvegicus [9] = assay: Effect of compound on high-density lipoprotein cholesterol levels in 3rd group of normal chow-fed male rats after a dose of 5 mg/kg/day; type: functional, organism-based
Rattus norvegicus [10] = assay: Effect of compound on low-density lipoprotein cholesterol levels in 7th group of normal chow-fed male rats after a dose of 100 mg/kg/day; type: functional, organism-based
Procedure, shortened: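 Male Sprague–Dawley CD rats, 60–80 g, on standard chow with reverse 12 h light/dark cycle. One oral gavage dose daily for 4 days, suspended in 1.3% Tween 80 and 0.25% CMC. Fasted overnight; sacrificed 24 h after the last dose. Serum TC on clinical analyzer, lipoproteins by FPLC with cholesterol per fraction, T4 on analyzer. Mean ± SEM, six rats per group.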

Rattus norvegicus [11] = assay: Effect of compound on serum apolipoprotein A1 concentration in chow-fed male rats at a dose of 10 mg/kg/day; type: functional, organism-based
Procedure, shortened: (§3)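 Separate dose-response study in male Sprague–Dawley CD rats, 60–80 g, on chow. Oral gavage once daily for 4 days in 1.3% Tween 80 / 0.25% CMC; fasted overnight, bled 24 h after last dose. Apo-A1 by ELISA with rabbit anti-rat primary, alkaline phosphatase-conjugated anti-rabbit IgG and p-nitrophenyl phosphate substrate. HDL-C by FPLC fractionation. Mean ± SEM, six per group.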

Rattus norvegicus [12] = assay: Effect of compound on serum high-density lipoprotein cholesterol concentration in chow-fed male rats at a dose of 100 mg/kg/day; type: functional, organism-based; procedure, shortened: as §3
Rattus norvegicus [13] = assay: Effect of compound on total plasma cholesterol levels in 4th group of normal chow-fed male rats after a dose of 10 mg/kg/day; type: functional, organism-based
Procedure, shortened: (§4)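 Male Sprague–Dawley CD rats (60–80 g) on Purina 5001 chow with a reverse 12 h light/dark cycle. Dosed once daily by oral gavage for 4 days, suspended in 1.3% Tween 80 / 0.25% CMC. Fasted overnight and bled 24 h after the last dose. Serum TC and glycerol-blanked TG measured enzymatically; VLDL-C by FPLC fractionation with cholesterol assay. n=6, mean ± SEM.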

Rattus norvegicus [14] = assay: Effect of compound on triglycerides level in 3rd group of normal chow-fed male rats after a dose of 5 mg/kg/day; type: functional, organism-based; procedure, shortened: as §4
[15] = Effect on serum lipids in 5th group of normal chow-fed male rats after a dose of 20 mg/kg/day was evaluated as ratio of total plasma cholesterol levels to high-density lipoprotein cholesterol levels; type: functional
Procedure, shortened: (§5)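 Male Sprague–Dawley CD rats, 60–80 g, chow-fed, dosed by oral gavage daily for 4 days in 1.3% Tween 80/0.25% CMC. Fasted overnight, bled 24 h after the last dose. Serum total cholesterol by enzymatic reagent; HDL-C from cholesterol in FPLC fractions; TPC/HDL-C ratio calculated. Six per group, mean ± SEM.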

[16] = Effect on serum lipids in 7th group of normal chow-fed male rats after a dose of 100 mg/kg/day was evaluated as ratio of total plasma cholesterol levels to high-density lipoprotein cholesterol levels; type: functional; procedure, shortened: as §5
[17] = Effect on serum lipids in 2nd group of cholesterol-fed male hamsters at 10 mg/kg/day after 14 days of treatment was evaluated as ratio of total cholesterol levels to high-density lipoprotein cholesterol levels; type: functional
Procedure, shortened: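 Male Syrian Golden hamsters on chow plus 0.25% cholesterol, 2 weeks before and during dosing. Oral gavage for 14 days in 2% Tween 80/saline. Fasted 4 h before sacrifice. Serum total cholesterol measured enzymatically; HDL-C from cholesterol in FPLC lipoprotein fractions; TC/HDL-C ratio calculated. Six per group, mean ± SEM.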

Mesocricetus auratus = assay: Effect of compound on gain in body weight in 1st group of cholesterol-fed male hamsters at 3 mg/kg/day after 14 days of treatment
Cricetinae gen. sp. [18] = assay: Effect of compound on lactic dehydrogenase (LDH) levels in 3rd group of cholesterol-fed male hamsters at 30 mg/kg/day after 14 days of treatment; conditions: Mesocricetus auratus
Cricetinae gen. sp. [19] = assay: Effect of compound on alkaline phosphatase (ALKP) levels in 4th group of cholesterol-fed male hamsters at 100 mg/kg/day after 14 days of treatment; conditions: Mesocricetus auratus
Cricetinae gen. sp. [20] = assay: Effect of compound on low-density lipoprotein cholesterol levels in 2nd group of cholesterol-fed male hamsters at 10 mg/kg/day after 14 days of treatment; conditions: Mesocricetus auratus
Cricetinae gen. sp. [21] = assay: Effect of compound on high-density lipoprotein cholesterol levels in 4th group of cholesterol-fed male hamsters at 100 mg/kg/day after 14 days of treatment; conditions: Mesocricetus auratus

`CCN1CC(=O)N(c2cc(Cl)ccc2C)C1=S` gave a Change (Cricetinae gen. sp. [1]) of -3.3%, a Change (Cricetinae gen. sp. [2]) of -30.1% and a Serum level (Cricetinae gen. sp. [3]) of 156 mg/dL. It also gave a Liver weight (Cricetinae gen. sp. [4]) of 9.58 g, a Body weight (Rattus norvegicus [5]) of 22.5 g and a Change (Rattus norvegicus [6]) of 9.6%. For the same compound, the Level (Rattus norvegicus [7]) was 382 U l-1, the Level (Rattus norvegicus [8]) was 232 U l-1 and the Serum level (Rattus norvegicus [9]) was 45 mg/dL. The Serum level (Rattus norvegicus [10]) was 8.7 mg/dL, the Serum level (Rattus norvegicus [11]) was 79.2 mg/dL and the Serum level (Rattus norvegicus [12]) was 104 mg/dL. The Serum level (Rattus norvegicus [13]) was 85 mg/dL, the Serum level (Rattus norvegicus [14]) was 18 mg/dL and the Ratio [15] was 1.44. It also gave a Ratio [16] of 1.56, a Ratio [17] of 2.85 and a Body weight (Mesocricetus auratus) of 10.2 g. The Level (Cricetinae gen. sp. [18]) was 823 U l-1, the Level (Cricetinae gen. sp. [19]) was 136 U l-1 and the Serum level (Cricetinae gen. sp. [20]) was 136 mg/dL. The Serum level (Cricetinae gen. sp. [21]) was 191 mg/dL.
